Bioassay records from PubChem BioAssay.
KCC2 mod = modulators of human KCC2 chloride dependent transport; Q9H2X9; KCC2 cells, thallium flux FluoZin-2 fluorescence; B-score of Tl+ flux slope (higher = more flux/activation; lower = inhibition) at 10 µM; 190,000 tested, 2.2% active; AID 1456;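 active = thallium flux slope and its plate-corrected score both differing from the plate sample mean at a set confidence after two filtering rounds, in either direction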;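 note: slope of fluorescence scaled to starting intensity during 10 to 20 s after thallium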
KCNK3 block = human KCNK3 channel inhibition, primary screen; B-score at 10 µM; 340,000 tested, 0.84% active; CHO-KCNK3 thallium flux, FluxOR fluorescence; active compounds read low; AID 602410;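 active = B-score under library mean minus 4 SD, starting fluorescence ratio at most library mean plus 5 SD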;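 note: more negative B-score means stronger inhibition of thallium flux through KCNK3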
KCNK9 inh = blocks the human KCNK9 two-pore domain potassium channel | Q9NPC2 | HEK293 KCNK9, FluxOR thallium flux fluorescence; active compounds read low | B-score at 10 µM | 310,000 tested, 1.2% active | AID 488922;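 active = ratio B-score over 3 SD below the library mean, with starting fluorescence within 5 SD of its mean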;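 note: negative B-score means less thallium flux so channel inhibition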
Target sequence (Q9NPC2 whole entry, looked up, the tested form may be a part): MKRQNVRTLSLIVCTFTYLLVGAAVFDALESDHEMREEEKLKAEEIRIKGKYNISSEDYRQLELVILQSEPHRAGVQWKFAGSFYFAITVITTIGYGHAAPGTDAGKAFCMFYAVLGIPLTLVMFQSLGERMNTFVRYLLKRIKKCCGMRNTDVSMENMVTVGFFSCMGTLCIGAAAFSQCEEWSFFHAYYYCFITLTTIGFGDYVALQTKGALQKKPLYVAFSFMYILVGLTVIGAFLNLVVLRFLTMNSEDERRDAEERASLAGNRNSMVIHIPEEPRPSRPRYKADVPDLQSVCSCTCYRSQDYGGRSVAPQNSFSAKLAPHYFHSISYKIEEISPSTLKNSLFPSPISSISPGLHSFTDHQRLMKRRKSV
hERG protect = compounds protecting human hERG from proarrhythmic drug block. activation (rescue from dofetilide block), less the hit threshold, % at 10 µM. CHO-hERG, FluxOR thallium flux, dofetilide IC70 present. Q12809. 310,000 tested, 0.51% active;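 active = activation above the mean of controls blocked by dofetilide plus 5 SD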;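 note: thallium influx through hERG after potassium depolarization seen as dye fluorescence rise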
KCNQ1 inh = human KCNQ1 channel inhibition; 310,000 tested, 1.3% active; P51787; CHO-K1 KCNQ1, FluxOR thallium flux fluorescence; active compounds read high; B-score at 10 µM; AID 2642;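 active = compounds whose thallium flux B-score, printed positive for inhibition, exceeds three library SD while starting fluorescence stays within three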;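 note: channel opened by potassium depolarization with thallium stimulus after 20 min compound exposure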
KCNQ1 act = potentiators or activators of human KCNQ1 potassium channel | CHO-K1 KCNQ1, thallium flux FluxOR fluorescence; active compounds read high | 310,000 tested, 0.35% active | AID 2648 | B-score at 10 µM | P51787;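 active = fluorescence ratio B-score, a plate-corrected score, at least three library SD, with initial intensity B-score within 5 SD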
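System: CHO-K1 cells stably expressing KCNQ1 / Medium: assay buffer for compound exposure, DMSO matched across wells / Reagent: thallium- and potassium-containing depolarizing buffer / Compound: one concentration, matched DMSO / Incubation: 20 min compound pretreatment at room temperature / Measured by: kinetic FluxOR fluorescence, 10 s baseline plus 110 s post-stimulus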
* = called active by the depositor; i = inactive; x = no result shown. Most compounds without a hit are left out; they make up all but 4.1% or so of the library.

SMILES	KCC2 mod	KCNK3 block	KCNK9 inh	hERG protect	KCNQ1 inh	KCNQ1 act
Cc1nn(-c2ccccc2)c(Cl)c1C1C(C#N)=C(N)OC2=C1C(=O)CCC2 (centres undefined)	-0.563	i	i	5.4*	i	i
Cc1[nH]c2ccccc2c1C1=CC(=O)C=CC1=O	x	-9.21*	x	x	x	x
Cc1ccc(C(C)C)c(OCC(=O)OCc2c(C)noc2C)c1	0.196	i	-7.37*	-6.8	i	i
COc1ccc(CNC(=O)CN(Cc2ccccc2)C(=O)CCC(=O)Nc2ccccn2)cc1	x	i	i	-9.4	i	i
COc1ccc(-c2nc(NC(=O)c3c(C)noc3C)sc2C)cc1	x	i	x	x	x	x
CSc1ccccc1NC(=O)Nc1ccc(F)c(Cl)c1	0.0469	i	i	-11.3	i	i
CCCc1cc(=O)n2[nH]c(NC(=O)c3ccco3)nc2n1	x	i	i	-1.4	i	i
COC(=O)c1c(NC(=O)Cc2cccs2)sc(C(=O)NC2CCCCC2)c1C	x	i	i	5.2*	i	i
O=C(Nc1cc(Cl)ccc1-n1cncn1)c1ccc([N+](=O)[O-])s1	x	i	i	-6.0	i	i
O=C(NCCc1ccccc1)c1ccc2nc(-c3ccco3)c(-c3ccco3)nc2c1	-0.665	i	i	-41.8	i	i
COc1ccccc1C(O)(c1ccccc1)c1ccccc1OC	x	-10.3*	x	x	x	x
COc1ccc(NC(=O)CN2CCOCC2)cc1	-0.831	i	i	7.0*	i	i
CCn1c(C)nc2cc(C(=O)NNC(=O)c3ccc(C)cc3)ccc21	x	i	x	x	x	x
COc1ccc(Cl)cc1NC(=O)CNCc1cccs1	x	i	i	-7.9	i	i
CCCCCCC(=O)Nc1ccc(C(=O)N/N=C/c2cccnc2)cc1	-0.00741	i	i	-3.5	i	i
CCCN1Cc2cccc(C(=O)NC(CC(=O)OCC)c3ccc(OC(C)C)cc3)c2C1=O (centres undefined)	-0.798	i	i	-8.9	i	i
Brc1ccccc1OCCCCn1cnc2ccccc21	-0.265	i	i	-20.9	8*	i
Cc1nnc2ccc(-c3ccc(NS(=O)(=O)c4ccc(F)cc4F)cc3)nn12	x	i	i	-16.7	i	i
Cc1ccc2c(c1)C1CN(C)CCC1N2C(=O)Nc1ccc(Cl)cc1 (centres undefined)	x	i	i	-8.1	7*	i
O=C(CSc1nc(C(F)(F)F)cc(=O)[nH]1)Nc1nccs1	x	i	i	-13.8	i	i
COC(=O)c1sc(N2C(=O)C(O)=C(C(=O)c3ccc(C)o3)C2c2cc(OC)ccc2OC)nc1C (centres undefined)	x	i	i	-2.0	i	i
Cn1cccc1C(=O)NCC(c1ccco1)N1CCCCC1 (centres undefined)	x	i	i	-9.0	i	i
O=C(Nc1cccc(NC(=O)c2ccco2)c1)c1ccccc1	x	i	-7.58*	-10.1	i	i
O=[N+]([O-])c1ccc2[nH]c(O)c(N=NC(=S)NCC3CCCO3)c2c1 (centres undefined)	3.2	i	i	-1.9	i	i
CCOc1ccc(N(CC(=O)N2CCN(c3ccccc3OC)CC2)S(=O)(=O)c2ccc(C)cc2)cc1	x	i	i	-11.5	9*	i
SMILES	KCC2 mod	KCNK3 block	KCNK9 inh	hERG protect	KCNQ1 inh	KCNQ1 act
COC(=O)c1ccccc1NC(=O)C1COc2ccccc2O1 (centres undefined)	-1.74	i	i	-10.9	i	i
CCC(C)(C)n1nnnc1C(c1cccnc1)N1CCC(Cc2ccccc2)CC1 (centres undefined)	-2.55	i	-7.6*	-12.7	i	i
Cc1cccc(OCc2nnc(SC(C)C(=O)Nc3ccc(N4CCOCC4)cc3)o2)c1 (centres undefined)	x	i	x	x	x	x
CC(C)(C)c1ccccc1NC(=O)c1c(O)c2cccc3c2n(c1=O)CC3	0.301	x	i	-6.2	7*	i
COc1cc(NC(=O)CSc2nc(C)c(C)c(C)n2)cc(OC)c1	-0.191	i	i	7.5*	i	i
Cc1ccnc(N2C(=O)c3cccc4c([N+](=O)[O-])ccc(c34)C2=O)c1	x	i	i	-12.9	7*	i
